According to ChEMBL document CHEMBL2176870 (J Med Chem, 2012):
Converted amounts (≈) assume the structure as drawn. Values belong to the compound of their own block, whether it stands above or below them.

Experiments:
[1] = tested on: Staphylococcus haemolyticus; assay: Antibacterial activity against methicillin-resistant Staphylococcus haemolyticus; format: functional
[2] = tested on: Staphylococcus epidermidis; assay: Antibacterial activity against methicillin-resistant Staphylococcus epidermidis; format: functional
[3] = tested on: Staphylococcus aureus; assay: Antibacterial activity against methicillin-susceptible Staphylococcus aureus; format: functional
[4] = tested on: Staphylococcus aureus; assay: Antibacterial activity against methicillin-resistant Staphylococcus aureus; format: functional
[5] = tested on: Staphylococcus aureus; assay: Antibacterial activity against community acquired methicillin-resistant Staphylococcus aureus; format: functional
[6] = tested on: Staphylococcus aureus; assay: Antibacterial activity against methicillin-resistant Staphylococcus aureus NRS385 infected in Swiss mouse; format: functional
Summary of the method: (§1)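 Murine lethal systemic infection by intraperitoneal MRSA challenge. A single subcutaneous dose was given 5 min after infection.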

[7] = tested on: Staphylococcus aureus; assay: Antibacterial activity against methicillin-resistant Staphylococcus aureus NRS384 infected in Swiss mouse; format: functional; summary of the method: as §1
[8] = tested on: Staphylococcus aureus; assay: Antibacterial activity against methicillin-resistant Staphylococcus aureus NRS382 infected in Swiss mouse; format: functional; summary of the method: as §1
[9] = tested on: Proteus mirabilis; assay: Antibacterial activity against Proteus mirabilis; format: functional
[10] = tested on: Escherichia coli; assay: Antibacterial activity against Escherichia coli; format: functional
[11] = tested on: Moraxella catarrhalis; assay: Antibacterial activity against Moraxella catarrhalis; format: functional
[12] = tested on: Haemophilus influenzae; assay: Antibacterial activity against Haemophilus influenzae; format: functional
[13] = tested on: Neisseria meningitidis; assay: Antibacterial activity against Neisseria meningitidis; format: functional
[14] = tested on: Neisseria gonorrhoeae; assay: Antibacterial activity against Neisseria gonorrhoeae; format: functional
[15] = Cytotoxicity against human HepG2 cells; format: cell-based; conditions: read-out: ED50 (the source's name)
[16] = molecular target: T1, Enoyl-[acyl-carrier-protein] reductase [NADPH] FabI (Staphylococcus aureus, UniProt Q6GI75); assay: Inhibition of Staphylococcus aureus recombinant FabI using trans-2-octenoyl N-acetylcysteamine thioester as substrate preincubated for 60 mins
T1 sequence (Q6GI75 whole entry): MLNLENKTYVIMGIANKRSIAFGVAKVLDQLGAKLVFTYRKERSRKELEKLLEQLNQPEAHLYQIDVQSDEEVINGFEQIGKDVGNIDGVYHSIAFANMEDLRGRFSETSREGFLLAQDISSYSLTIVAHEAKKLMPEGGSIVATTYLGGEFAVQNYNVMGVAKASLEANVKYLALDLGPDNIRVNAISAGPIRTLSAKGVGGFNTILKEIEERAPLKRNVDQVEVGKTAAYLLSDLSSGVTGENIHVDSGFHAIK
Summary of the method: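 Recombinant S. aureus FabI (2 nM) in 50 mM ADA pH 6.5, 1 mM DTT, 0.006% Triton X-100, 50 mM NaCl. Preincubated 60 min at room temperature with 40 μM NADPH, 10 μM NADP+ and inhibitor in DMSO. Reaction started with 100 μM t-o-NAC. Inhibition versus untreated samples; IC50 by Langmuir fit.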

[17] = tested on: Streptococcus pneumoniae; assay: Antibacterial activity against Streptococcus pneumoniae D39 after 18 hrs by broth microdilution method; format: functional; conditions: D39, 18 h
Summary of the method: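 CLSI broth microdilution with 2-fold dilutions from 0.06 to 64 μg/mL. Cation-adjusted Mueller–Hinton broth with 2.5% lysed horse blood, inoculum 5 × 10^5 CFU/mL, grown at 35 °C for 18 h in 5% CO2. MIC is the lowest concentration showing no visible growth.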

[18] = tested on: Enterococcus faecalis; assay: Antibacterial activity against Enterococcus faecalis ATCC 29212 after 18 hrs by broth microdilution method; format: functional; conditions: ATCC 29212, 18 h
Summary of the method: (§2)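 CLSI broth microdilution with serial 2-fold dilutions from 0.06 to 64 μg/mL. Cation-adjusted Mueller–Hinton broth, inoculum 5 × 10^5 CFU/mL, incubated at 35 °C for 18 h. MIC taken as the lowest concentration with no visible growth.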

[19] = tested on: Escherichia coli; assay: Antibacterial activity against Escherichia coli C7 after 18 hrs by broth microdilution method; format: functional; conditions: C7, 18 h
[20] = tested on: Staphylococcus aureus; assay: Antibacterial activity against Staphylococcus aureus CIP54.146 after 18 hrs by broth microdilution method; format: functional; conditions: CIP54.146, 18 h; summary of the method: as §2

SMILES: CC(=O)NC[C@H]1CN(c2ccc(N3CCOCC3)c(F)c2)C(=O)O1 [LINEZOLID]
MIC90 [1]: 1 µg/mL (≈ 2.96 µM)
MIC90 [2]: 1 µg/mL (≈ 2.96 µM)
MIC90 [3]: 2 µg/mL (≈ 5.93 µM)
MIC90 [4]: ≥ 16 µg/mL
MIC90 [5]: 2 µg/mL (≈ 5.93 µM)

SMILES: CN[C@H](CC(C)C)C(=O)N[C@H]1C(=O)N[C@@H](CC(N)=O)C(=O)N[C@H]2C(=O)N[C@H]3C(=O)N[C@H](C(=O)N[C@H](C(=O)O)c4cc(O)cc(O)c4-c4cc3ccc4O)[C@H](O)c3ccc(c(Cl)c3)Oc3cc2cc(c3O[C@@H]2O[C@H](CO)[C@@H](O)[C@H](O)[C@H]2O[C@H]2C[C@](C)(N)[C@H](O)[C@H](C)O2)Oc2ccc(cc2Cl)[C@H]1O [VANCOMYCIN]
ED50 [6]: 5 mg/kg
ED50 [7]: 9.4 mg/kg
ED50 [8]: 6 mg/kg

MIC90 [9]: 0.06 µg/mL
MIC90 [10]: ≥ 16 µg/mL
MIC90 [11]: 0.03 µg/mL
MIC90 [12]: 0.03 µg/mL
MIC90 [13]: ≤ 0.008 µg/mL
MIC90 [14]: 0.5 µg/mL
SMILES: C[C@H]1COc2c(N3CCN(C)CC3)c(F)cc3c(=O)c(C(=O)O)cn1c23.C[C@H]1COc2c(N3CCN(C)CC3)c(F)cc3c(=O)c(C(=O)O)cn1c23.O [LEVOFLOXACIN]

IC50 [16]: 37 nM
MIC [17]: 16 µg/mL (≈ 68.9 µM)
MIC [18]: 32 µg/mL (≈ 138 µM)
MIC [19]: 1 µg/mL (≈ 4.31 µM)
MIC [20]: 0.062 µg/mL (≈ 0.267 µM)
SMILES: CCc1cc(O)c(Oc2ccccc2)cc1F
CC50 [15]: 16 µg/mL (≈ 68.9 µM)
